For assay [1], the target named is Tyrosine-protein kinase FRK (Homo sapiens) (UniProt P42685). As to the kind of experiment: Competitive binding affinity to FRK (unknown origin) at 10 uM in presence of ATP relative to control. In short, it runs like this:
(§1)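 In vitro ATP-site competition binding assay, part of profiling against a diverse panel of 128 kinases. Each compound was tested at a single concentration of 10 µM. Kinome selectivity was summarized as S15 selectivity scores.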

For assay [2], the target named is Receptor-type tyrosine-protein kinase FLT3 (Homo sapiens) (UniProt P36888). As to the kind of experiment: Competitive binding affinity to FLT3 (unknown origin) at 10 uM in presence of ATP relative to control. In short, it runs like this: as §1
Receptor-type tyrosine-protein kinase FLT3 (Homo sapiens), sequence (P36888 whole entry): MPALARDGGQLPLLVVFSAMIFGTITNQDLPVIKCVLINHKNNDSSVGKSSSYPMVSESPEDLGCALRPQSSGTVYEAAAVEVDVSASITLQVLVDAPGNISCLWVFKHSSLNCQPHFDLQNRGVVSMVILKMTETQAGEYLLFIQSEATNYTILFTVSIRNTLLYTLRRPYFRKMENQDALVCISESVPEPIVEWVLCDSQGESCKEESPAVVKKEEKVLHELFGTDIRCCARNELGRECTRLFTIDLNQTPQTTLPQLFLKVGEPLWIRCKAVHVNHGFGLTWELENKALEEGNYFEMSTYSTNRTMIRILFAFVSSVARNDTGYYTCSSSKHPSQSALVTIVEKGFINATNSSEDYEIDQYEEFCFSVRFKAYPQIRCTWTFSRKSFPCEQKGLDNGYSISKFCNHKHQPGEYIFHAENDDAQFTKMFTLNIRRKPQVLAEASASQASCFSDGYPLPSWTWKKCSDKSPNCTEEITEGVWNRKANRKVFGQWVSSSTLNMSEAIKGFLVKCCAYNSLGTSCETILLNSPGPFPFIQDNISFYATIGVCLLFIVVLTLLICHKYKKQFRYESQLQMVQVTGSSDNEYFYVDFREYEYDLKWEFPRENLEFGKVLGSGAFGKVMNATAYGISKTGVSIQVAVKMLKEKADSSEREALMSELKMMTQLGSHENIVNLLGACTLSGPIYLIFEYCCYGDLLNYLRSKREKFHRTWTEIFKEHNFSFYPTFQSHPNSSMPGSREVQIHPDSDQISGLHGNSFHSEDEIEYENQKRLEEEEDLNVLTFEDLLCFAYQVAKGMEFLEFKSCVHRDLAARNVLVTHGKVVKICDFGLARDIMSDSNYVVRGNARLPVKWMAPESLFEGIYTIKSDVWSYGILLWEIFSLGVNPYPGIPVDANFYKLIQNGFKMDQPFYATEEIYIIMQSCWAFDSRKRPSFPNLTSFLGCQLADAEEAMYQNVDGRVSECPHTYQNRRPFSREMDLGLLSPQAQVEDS
For assay [3], the target named is Receptor tyrosine-protein kinase erbB-4 (Homo sapiens) (UniProt Q15303). The experiment in a line: Competitive binding affinity to ERBB4 (unknown origin) at 10 uM in presence of ATP relative to control. The method, boiled down:
as §1

Assay [4] deals with Ephrin type-A receptor 7 (Homo sapiens) (UniProt Q15375). As to the kind of experiment: Competitive binding affinity to EPHA7 (unknown origin) at 10 uM in presence of ATP relative to control. The method, boiled down: as §1
In assay [5] the target is Casein kinase I isoform epsilon (Homo sapiens) (UniProt P49674). As to the kind of experiment: Competitive binding affinity to CSNK1E (unknown origin) at 10 uM in presence of ATP relative to control.
The target of assay [6] is Dual specificity protein kinase CLK4 (Homo sapiens) (UniProt Q9HAZ1). As to the kind of experiment: Competitive binding affinity to CLK4 (unknown origin) at 10 uM in presence of ATP relative to control.
For assay [7], the target named is Dual specificity protein kinase CLK1 (Homo sapiens) (UniProt P49759). The experiment in a line: Competitive binding affinity to CLK1 (unknown origin) at 10 uM in presence of ATP relative to control.
In assay [8] the target is Calcium/calmodulin-dependent protein kinase type II subunit delta (Homo sapiens) (UniProt Q13557). As to the kind of experiment: Competitive binding affinity to CAMK2D (unknown origin) at 10 uM in presence of ATP relative to control.
The target of assay [9] is Calcium/calmodulin-dependent protein kinase type II subunit alpha (Homo sapiens) (UniProt Q9UQM7). The experiment in a line: Competitive binding affinity to CAMK2A (unknown origin) at 10 uM in presence of ATP relative to control.
In assay [10] the target is Serine/threonine-protein kinase B-raf (Homo sapiens) (UniProt P15056). As to the kind of experiment: Competitive binding affinity to BRAF (unknown origin) at 10 uM in presence of ATP relative to control.
The target in assay [11] is AP2-associated protein kinase 1 (Homo sapiens) (UniProt Q2M2I8). As to the kind of experiment: Competitive binding affinity to AAK1 (unknown origin) at 10 uM in presence of ATP relative to control. The method, boiled down: (§2)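 In vitro ATP-site competition binding assay across a diverse panel of 128 kinases, with each compound tested at a single concentration. Kinase binding is expressed relative to control.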
AP2-associated protein kinase 1 (Homo sapiens), sequence (Q2M2I8 whole entry, looked up): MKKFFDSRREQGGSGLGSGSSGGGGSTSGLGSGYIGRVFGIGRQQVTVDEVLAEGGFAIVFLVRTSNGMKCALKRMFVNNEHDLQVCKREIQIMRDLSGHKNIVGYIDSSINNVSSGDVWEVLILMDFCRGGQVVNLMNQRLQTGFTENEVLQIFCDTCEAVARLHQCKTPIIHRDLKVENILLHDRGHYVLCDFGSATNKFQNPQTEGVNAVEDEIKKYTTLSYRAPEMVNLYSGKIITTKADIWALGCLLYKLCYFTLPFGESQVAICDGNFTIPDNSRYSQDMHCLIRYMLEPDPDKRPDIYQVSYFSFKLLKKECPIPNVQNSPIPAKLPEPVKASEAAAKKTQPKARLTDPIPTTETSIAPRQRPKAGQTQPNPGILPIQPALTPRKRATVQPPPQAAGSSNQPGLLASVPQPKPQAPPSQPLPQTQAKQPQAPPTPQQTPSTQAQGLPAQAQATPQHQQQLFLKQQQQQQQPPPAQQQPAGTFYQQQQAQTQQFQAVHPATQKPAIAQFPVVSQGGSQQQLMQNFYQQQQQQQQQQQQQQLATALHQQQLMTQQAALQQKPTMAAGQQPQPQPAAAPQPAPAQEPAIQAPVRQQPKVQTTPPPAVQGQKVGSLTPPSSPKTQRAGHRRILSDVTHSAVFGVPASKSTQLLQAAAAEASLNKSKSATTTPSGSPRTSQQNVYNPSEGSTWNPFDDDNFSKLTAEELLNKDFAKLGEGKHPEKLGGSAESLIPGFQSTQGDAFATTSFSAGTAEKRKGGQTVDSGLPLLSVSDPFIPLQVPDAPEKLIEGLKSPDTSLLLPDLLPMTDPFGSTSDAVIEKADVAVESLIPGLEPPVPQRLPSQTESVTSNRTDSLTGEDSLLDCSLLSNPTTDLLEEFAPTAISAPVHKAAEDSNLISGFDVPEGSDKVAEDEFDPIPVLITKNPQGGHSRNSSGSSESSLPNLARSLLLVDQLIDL

Assay [12] addresses Tyrosine-protein kinase SYK (Homo sapiens) (UniProt P43405). The experiment in a line: Competitive binding affinity to SYK (unknown origin) at 10 uM in presence of ATP relative to control. In short, it runs like this: (§3)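 In vitro ATP-site competition binding assay across a diverse panel of 128 kinases, with compound tested at a single concentration. Kinase selectivity scores (S15) were calculated from the panel profiles.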

The target of assay [13] is Mitogen-activated protein kinase 9 (Homo sapiens, UniProt P45984).
Assay [14] addresses Protein-tyrosine kinase 6 (Homo sapiens) (UniProt Q13882). The experiment in a line: Competitive binding affinity to PTK6 (unknown origin) at 10 uM in presence of ATP relative to control. The method, boiled down:
as §3

Assay [15] addresses Serine/threonine-protein kinase PAK 5 (Homo sapiens) (UniProt Q9P286). The experiment in a line: Competitive binding affinity to PAK7/PAK5 (unknown origin) at 10 uM in presence of ATP relative to control. The method, boiled down:
as §3

The target of assay [16] is Serine/threonine-protein kinase Nek6 (Homo sapiens) (UniProt Q9HC98). As to the kind of experiment: Competitive binding affinity to NEK6 (unknown origin) at 10 uM in presence of ATP relative to control. In short, it runs like this:
as §3

Assay [17] deals with T1, Serine/threonine-protein kinase Nek9 (Homo sapiens) (UniProt Q8TD19).
T1 sequence (whole entry): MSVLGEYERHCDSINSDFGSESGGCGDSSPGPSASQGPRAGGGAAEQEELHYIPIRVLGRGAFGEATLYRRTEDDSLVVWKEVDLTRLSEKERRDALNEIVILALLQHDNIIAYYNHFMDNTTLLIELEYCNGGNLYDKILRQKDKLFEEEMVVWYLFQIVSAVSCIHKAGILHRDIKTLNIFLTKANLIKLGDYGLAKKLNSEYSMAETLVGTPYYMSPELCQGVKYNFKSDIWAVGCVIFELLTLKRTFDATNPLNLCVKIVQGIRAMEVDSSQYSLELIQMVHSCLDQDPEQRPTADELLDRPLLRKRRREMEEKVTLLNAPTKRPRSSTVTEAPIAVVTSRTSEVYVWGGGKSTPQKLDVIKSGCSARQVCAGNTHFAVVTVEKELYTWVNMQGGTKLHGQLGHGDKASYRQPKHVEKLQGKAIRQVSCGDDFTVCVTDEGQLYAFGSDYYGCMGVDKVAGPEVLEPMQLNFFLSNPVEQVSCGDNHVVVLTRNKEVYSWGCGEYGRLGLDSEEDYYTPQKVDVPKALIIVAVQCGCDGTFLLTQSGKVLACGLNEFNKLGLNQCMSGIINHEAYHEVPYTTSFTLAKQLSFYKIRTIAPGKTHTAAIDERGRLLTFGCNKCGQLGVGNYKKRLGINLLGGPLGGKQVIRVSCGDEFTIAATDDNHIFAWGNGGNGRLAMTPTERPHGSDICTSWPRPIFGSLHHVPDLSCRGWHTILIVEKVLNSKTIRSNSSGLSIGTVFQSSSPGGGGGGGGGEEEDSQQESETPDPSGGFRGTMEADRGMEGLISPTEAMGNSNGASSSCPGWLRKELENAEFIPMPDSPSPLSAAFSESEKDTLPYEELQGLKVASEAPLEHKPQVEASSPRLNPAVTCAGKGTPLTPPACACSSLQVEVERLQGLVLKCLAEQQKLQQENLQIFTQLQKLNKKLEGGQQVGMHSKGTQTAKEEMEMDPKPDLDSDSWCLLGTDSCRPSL
As to the kind of experiment: Competitive binding affinity to NEK9 (unknown origin) at 10 uM in presence of ATP relative to control. The method, boiled down: as §3

Assay [18] has as its target Myosin light chain kinase 2, skeletal/cardiac muscle (Homo sapiens) (UniProt Q9H1R3). The experiment in a line: Competitive binding affinity to MYLK2 (unknown origin) at 10 uM in presence of ATP relative to control. In short, it runs like this:
as §3

Assay [19] has as its target Serine/threonine-protein kinase MARK2 (Homo sapiens) (UniProt Q7KZI7). The experiment in a line: Competitive binding affinity to MARK2 (unknown origin) at 10 uM in presence of ATP relative to control. The method, boiled down:
as §3

The target of assay [20] is Mitogen-activated protein kinase 8 (Homo sapiens, UniProt P45983). As to the kind of experiment: Competitive binding affinity to JNK1 (unknown origin) at 10 uM in presence of ATP relative to control. The method, boiled down:
as §2

Assay [21] addresses Insulin-like growth factor 1 receptor (Homo sapiens) (UniProt P08069). The experiment in a line: Competitive binding affinity to IGF1R (unknown origin) at 10 uM in presence of ATP relative to control. The method, boiled down:
as §1

SMILES strings stand for the structures. Bounds are passed on as bounds.

Mitogen-activated protein kinase 8, sequence (P45983 whole entry): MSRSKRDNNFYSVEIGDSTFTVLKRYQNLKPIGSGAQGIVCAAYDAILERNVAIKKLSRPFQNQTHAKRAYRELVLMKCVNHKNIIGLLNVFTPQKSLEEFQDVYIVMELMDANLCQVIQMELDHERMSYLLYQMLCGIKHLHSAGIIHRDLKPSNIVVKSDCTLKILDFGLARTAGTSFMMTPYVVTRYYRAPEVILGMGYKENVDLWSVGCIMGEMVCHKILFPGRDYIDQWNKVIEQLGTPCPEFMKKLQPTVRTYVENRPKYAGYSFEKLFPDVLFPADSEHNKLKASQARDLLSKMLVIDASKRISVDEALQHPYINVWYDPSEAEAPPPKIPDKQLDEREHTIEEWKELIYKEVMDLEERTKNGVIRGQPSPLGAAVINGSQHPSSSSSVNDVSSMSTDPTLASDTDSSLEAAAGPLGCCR
Protein-tyrosine kinase 6 (Homo sapiens), sequence (Q13882 whole entry, looked up): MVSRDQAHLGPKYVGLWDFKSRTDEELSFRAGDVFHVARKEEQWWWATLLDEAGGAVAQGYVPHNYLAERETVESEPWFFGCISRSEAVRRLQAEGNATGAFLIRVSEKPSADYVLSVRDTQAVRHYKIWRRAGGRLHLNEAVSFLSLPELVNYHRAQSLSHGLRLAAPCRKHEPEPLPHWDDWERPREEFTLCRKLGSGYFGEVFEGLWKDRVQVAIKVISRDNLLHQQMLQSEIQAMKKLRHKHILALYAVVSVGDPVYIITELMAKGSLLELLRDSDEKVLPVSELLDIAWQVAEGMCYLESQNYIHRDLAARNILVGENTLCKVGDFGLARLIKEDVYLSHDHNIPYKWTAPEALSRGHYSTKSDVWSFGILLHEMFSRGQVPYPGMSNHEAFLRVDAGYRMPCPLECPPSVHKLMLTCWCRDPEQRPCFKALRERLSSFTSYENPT
Myosin light chain kinase 2, skeletal/cardiac muscle (Homo sapiens), sequence (Q9H1R3 whole entry): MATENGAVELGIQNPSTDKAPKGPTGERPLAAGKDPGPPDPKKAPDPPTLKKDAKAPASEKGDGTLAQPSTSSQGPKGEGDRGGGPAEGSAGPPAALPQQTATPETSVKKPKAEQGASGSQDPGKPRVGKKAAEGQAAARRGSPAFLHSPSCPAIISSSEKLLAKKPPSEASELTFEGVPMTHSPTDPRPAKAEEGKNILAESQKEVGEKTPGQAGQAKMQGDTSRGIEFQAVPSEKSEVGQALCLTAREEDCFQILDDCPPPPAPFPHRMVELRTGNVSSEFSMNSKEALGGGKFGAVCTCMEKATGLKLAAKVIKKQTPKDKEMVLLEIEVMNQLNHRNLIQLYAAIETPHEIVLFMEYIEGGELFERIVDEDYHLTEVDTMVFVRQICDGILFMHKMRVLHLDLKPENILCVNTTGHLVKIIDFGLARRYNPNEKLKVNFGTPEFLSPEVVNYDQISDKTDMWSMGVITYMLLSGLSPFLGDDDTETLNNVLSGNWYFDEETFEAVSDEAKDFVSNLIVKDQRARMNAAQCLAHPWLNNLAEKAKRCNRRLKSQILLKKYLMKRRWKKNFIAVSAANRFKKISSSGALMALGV
Receptor tyrosine-protein kinase erbB-4 (Homo sapiens), sequence (Q15303 whole entry): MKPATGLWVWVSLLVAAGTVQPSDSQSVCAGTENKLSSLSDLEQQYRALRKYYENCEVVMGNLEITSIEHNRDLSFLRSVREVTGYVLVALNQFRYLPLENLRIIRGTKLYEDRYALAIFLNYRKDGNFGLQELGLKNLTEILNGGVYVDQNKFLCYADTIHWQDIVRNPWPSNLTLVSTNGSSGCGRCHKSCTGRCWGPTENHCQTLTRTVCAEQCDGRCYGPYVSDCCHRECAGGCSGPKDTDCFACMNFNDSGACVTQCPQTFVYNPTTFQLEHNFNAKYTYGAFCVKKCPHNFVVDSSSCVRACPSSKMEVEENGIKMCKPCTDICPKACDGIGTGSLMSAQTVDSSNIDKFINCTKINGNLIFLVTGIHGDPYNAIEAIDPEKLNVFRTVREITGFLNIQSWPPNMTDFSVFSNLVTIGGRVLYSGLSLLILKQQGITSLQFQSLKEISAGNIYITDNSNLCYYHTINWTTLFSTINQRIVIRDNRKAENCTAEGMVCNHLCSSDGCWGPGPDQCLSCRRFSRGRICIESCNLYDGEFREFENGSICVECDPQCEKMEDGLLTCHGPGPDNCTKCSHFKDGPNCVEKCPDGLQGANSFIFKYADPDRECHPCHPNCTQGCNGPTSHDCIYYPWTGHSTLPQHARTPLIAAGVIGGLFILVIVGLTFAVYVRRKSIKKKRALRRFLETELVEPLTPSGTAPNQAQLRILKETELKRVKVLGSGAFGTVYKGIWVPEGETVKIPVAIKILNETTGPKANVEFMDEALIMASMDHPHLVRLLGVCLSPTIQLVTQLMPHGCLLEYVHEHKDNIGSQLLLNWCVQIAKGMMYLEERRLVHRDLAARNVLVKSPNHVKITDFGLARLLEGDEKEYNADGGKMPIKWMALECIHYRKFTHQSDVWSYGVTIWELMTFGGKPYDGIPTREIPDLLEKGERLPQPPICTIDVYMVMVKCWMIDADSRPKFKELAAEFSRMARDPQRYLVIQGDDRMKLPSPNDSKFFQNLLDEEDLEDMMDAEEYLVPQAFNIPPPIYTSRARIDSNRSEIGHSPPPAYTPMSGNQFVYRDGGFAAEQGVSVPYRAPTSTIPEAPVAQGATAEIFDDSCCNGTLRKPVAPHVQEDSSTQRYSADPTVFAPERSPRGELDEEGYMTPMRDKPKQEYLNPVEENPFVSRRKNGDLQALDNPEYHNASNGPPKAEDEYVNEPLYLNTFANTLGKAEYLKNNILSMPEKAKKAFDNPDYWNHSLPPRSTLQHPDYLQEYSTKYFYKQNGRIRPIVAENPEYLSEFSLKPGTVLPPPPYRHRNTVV
Serine/threonine-protein kinase Nek6 (Homo sapiens), sequence (Q9HC98 whole entry): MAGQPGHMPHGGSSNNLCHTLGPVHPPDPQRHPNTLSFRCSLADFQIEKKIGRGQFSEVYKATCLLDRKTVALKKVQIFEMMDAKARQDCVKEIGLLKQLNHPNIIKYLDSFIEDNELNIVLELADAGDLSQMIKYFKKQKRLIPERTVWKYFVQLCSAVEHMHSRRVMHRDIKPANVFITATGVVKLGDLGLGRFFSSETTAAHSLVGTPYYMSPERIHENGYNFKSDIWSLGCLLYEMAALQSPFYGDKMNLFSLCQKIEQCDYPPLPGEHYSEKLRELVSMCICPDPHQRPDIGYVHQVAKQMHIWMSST

By inhibition is commonly meant the drop in the measured response relative to a control, in per cent. In general, IC50 refers to the concentration that inhibits the measured activity by half. Read a low IC50 as greater potency in that assay. On to `O=C([C@H]1CC[C@H](Nc2nccc(-n3nnc4ccccc43)n2)CC1)N1CCOCC1`, for which the inhibition was less than 50% in assay [1]; less than 50% in [2]; less than 50% in assay [3]; less than 50% in [4]; 95% in assay [5]; 94% in [6]. Further, the inhibition in assay [7] was 87%; in assay [8] it was less than 50%; in assay [9], less than 50%; in assay [10], less than 50%; in assay [11], 98%; in [12], less than 50%. For the same compound, the inhibition in [14] is less than 50%; in [15], less than 50%; in assay [16] it was 66%; in [17], less than 50%; in assay [18], less than 50%; in assay [19], less than 50%. Also, the inhibition in [20] was 100%; in [21] it was less than 50%. In addition, the IC50 in [13] is 180 nM.
In the case of `CS(=O)(=O)CCCOc1cccc2c1ccn2-c1ccnc(N[C@H]2CC[C@H](C(=O)N3CCC(O)CC3)CC2)n1`, in assay [13], the IC50 was 66 nM. The inhibition in [20] was more than 85%.
Take `O[C@H]1CC[C@H](Nc2nccc(-n3ccc4ccccc43)n2)CC1`: the inhibition in [1] is less than 50%; in [2], 85%; in assay [3], less than 50%; in assay [4], less than 50%; in assay [5] it was 85%; in [6], 95%. For the same compound, the inhibition is 91% in assay [7]; 85% in [8]; 89% in assay [9]; less than 50% in [10]; 70% in assay [11]; less than 50% in assay [12]. The inhibition in assay [14], in assay [15], in assay [16], in assay [17], in assay [18] and in [19] was less than 50% in each case. Moreover, the results for the inhibition in assay [20] and in assay [21] were 98% and less than 50%, respectively. Further, half-maximal inhibition in assay [13] (IC50) required 360 nM.
With `O[C@H]1CC[C@H](Nc2nccc(-n3ncc4ccccc43)n2)CC1`, the inhibition was less than 50% in assay [1]; 95% in [2]; less than 50% in assay [3]; less than 50% in assay [4]; 94% in assay [5]; 99% in assay [6]. For the same compound, the inhibition in assay [7] is 93%; in [8], 93%; in assay [9] it was 94%; in [10], less than 50%; in assay [11] it was 95%; in [12] it was less than 50%. Also, the inhibition in [14], in assay [15], in [16], in assay [17], in assay [18] and in assay [19] was less than 50% in each case. The inhibition is 99% in assay [20] and less than 50% in [21]. This compound yielded an IC50 in assay [13] of 350 nM.
Regarding `O[C@H]1CC[C@H](Nc2nccc(-c3n[nH]c4ccccc34)n2)CC1`, the inhibition in assay [1] was less than 50%; in [2], less than 50%; in assay [3], less than 50%; in [4] it was 95%; in assay [5] it was 100%; in assay [6] it was 100%. In addition, the inhibition is 100% in assay [7]; 91% in assay [8]; 94% in assay [9]; less than 50% in assay [10]; 99% in [11]; 69% in [12]. In addition, the inhibition is 78% in [14]; 86% in assay [15]; 77% in assay [16]; less than 50% in assay [17]; 84% in assay [18]; 88% in assay [19]. The inhibition in assay [20] was 100%; in assay [21] it was 95%. Moreover, the IC50 in [13] was 650 nM.
As to `N[C@H]1CC[C@H](Nc2nccc(-n3nnc4ccccc43)n2)CC1`, the inhibition was less than 50% in assay [1]; 92% in assay [2]; less than 50% in [3]; less than 50% in [4]; 100% in [5]; 100% in assay [6]. Moreover, the inhibition in assay [7] was 100%; in assay [8], 83%; in assay [9], 84%; in assay [10], less than 50%; in assay [11], 99%; in assay [12] it was less than 50%. For the same compound, the inhibition in [14] is less than 50%; in [15] it was less than 50%; in assay [16], less than 50%; in assay [17], less than 50%; in assay [18], 73%; in [19] it was 78%. The inhibition in [20] is 99%; in assay [21], less than 50%. In assay [13], this compound returned an IC50 of 170 nM.
As for `O[C@H]1CC[C@H](Nc2nccc(-n3nnc4ccccc43)n2)CC1`, the inhibition is less than 50% in assay [1]; 88% in assay [2]; less than 50% in assay [3]; less than 50% in assay [4]; 100% in assay [5]; 98% in assay [6]. In addition, the inhibition in assay [7] is 95%; in [8], 74%; in assay [9], 88%; in assay [10], less than 50%; in [11] it was 98%; in [12] it was less than 50%. The inhibition in [14] was less than 50%; in [15] it was less than 50%; in assay [16] it was 73%; in assay [17] it was 81%; in assay [18] it was less than 50%; in [19], less than 50%. For the same compound, the results for the inhibition in assay [20] and in assay [21] were 99% and less than 50%, respectively. It took 110 nM to reach half-maximal inhibition in assay [13] (IC50).

Values taken from ChEMBL document CHEMBL2424622, “Development of amino-pyrimidine inhibitors of c-Jun N-terminal kinase (JNK): kinase profiling guided optimization of a 1,2,3-benzotriazole lead” (Bioorg Med Chem Lett, 2013).
